The results in this text go back to ChEMBL document CHEMBL4043283, “Discovery and Preclinical Development of IIIM-290, an Orally Active Potent Cyclin-Dependent Kinase Inhibitor” (J Med Chem, 2018).

Assay [1] has as its target CDK2/Cyclin A2 (Homo sapiens) (UniProt P24941+P20248). Kind of assay: Inhibition of CDK2/cyclin A (unknown origin) at 0.5 uM using histone H1 as substrate after 30 mins in presence of [33P]-gamma-ATP by filter binding assay relative to control. The class given is protein-complex assay.
The subject of assay [2] is MCF7. In words: Growth inhibition of human MCF7 cells at 10 uM after 48 hrs by MTT assay relative to control. Conditions: MCF7, 48 h, read-out: GI. In kind it is functional. Put shortly: (§1)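 Single-concentration primary screen at 10 μM by MTT assay. Cells were NCI-sourced cancer lines grown in appropriate medium at 37 °C, 95% humidity, 5% CO2. Growth inhibition is expressed relative to control.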
(In general: Formazan colour is commonly taken as a measure of viable cells.)

Assay [3] has as its system Caco-2. Kind of assay: Growth inhibition of human Caco2 cells after 48 hrs by MTT assay. In kind it is functional. The note with it: Caco-2, 48 h. Put shortly:
(§2)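 Cancer cell lines sourced from the National Cancer Institute (USA). Cells kept in appropriate growth medium at 37 °C, 95% humidity, 5% CO2. Antiproliferation read by tetrazolium (MTT) assay. GI50 values were determined only for compounds selected after an initial single-concentration screen.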

Assay [4] deals with MCF7. In words: Growth inhibition of human MCF7 cells after 48 hrs by MTT assay. The class given is functional. The note with it: MCF7, 48 h. Put shortly:
as §2

Assay [5] is filed under the species Homo sapiens. Kind of assay: Selectivity ratio of IC50 for CDK2/cyclin A (unknown origin) to IC50 for CDK9/cyclin T1 (unknown origin).
The subject of assay [6] is MIA PaCa-2. In words: Growth inhibition of human MIAPaCa2 cells at 10 uM after 48 hrs by MTT assay relative to control. In kind it is functional. Conditions: MIA PaCa-2, 48 h, read-out: GI. Put shortly: as §1
In assay [7] the test system is Caco-2. Kind of assay: Growth inhibition of human Caco2 cells at 10 uM after 48 hrs by MTT assay relative to control. In kind it is functional. The note with it: Caco-2, 48 h, read-out: GI. The procedure, abridged:
as §1

For assay [8], the system named is MIA PaCa-2. Kind of assay: Growth inhibition of human MIAPaCa2 cells after 48 hrs by MTT assay. The class given is functional. Conditions: MIA PaCa-2, 48 h. Put shortly: as §2
For assay [9], the target named is CDK9/cyclin T1 (Homo sapiens, UniProt P50750). In words: Inhibition of CDK9/cyclin T1 (unknown origin) using YSPTSPSYSPTSPSYSPTSPKKK as substrate after 30 mins in presence of [33P]-gamma-ATP by filter binding assay. In kind it is protein-complex assay.
Assay [10] relates to HL-60. In words: Growth inhibition of human HL60 cells at 10 uM after 48 hrs by MTT assay relative to control. In kind it is functional. The note with it: HL-60, 48 h, read-out: GI. The procedure, abridged:
as §1

The test system of assay [11] is HL-60. In words: Growth inhibition of human HL60 cells after 48 hrs by MTT assay. The class given is functional. Conditions: HL-60, 48 h. The procedure, abridged: as §2
For assay [12], the system named is PC-3. Kind of assay: Growth inhibition of human PC3 cells after 48 hrs by MTT assay. The note with it: PC-3, 48 h. The class given is functional. Put shortly: as §2
Assay [13] has as its system PC-3. Kind of assay: Growth inhibition of human PC3 cells at 10 uM after 48 hrs by MTT assay relative to control. The class given is functional. Conditions: PC-3, 48 h, read-out: GI. The procedure, abridged: as §1
Assay [14] concerns the target CDK9/cyclin T1 (Homo sapiens) (UniProt O60563+P50750). In words: Inhibition of CDK9/cyclin T1 (unknown origin) at 0.5 uM using YSPTSPSYSPTSPSYSPTSPKKK as substrate after 30 mins in presence of [33P]-gamma-ATP by filter binding assay relative to control. In kind it is protein-complex assay.
Assay [15] has as its target CDK2/Cyclin A2 (Homo sapiens, UniProt P24941). Kind of assay: Inhibition of CDK2/cyclin A (unknown origin) using histone H1 as substrate after 30 mins in presence of [33P]-gamma-ATP by filter binding assay. The class given is protein-complex assay.
Assay [16] relates to MIA PaCa-2. Kind of assay: Cell cycle arrest in human MIAPaCa2 cells assessed as accumulation at G1 phase at 2 uM after 24 hrs by propidium iodide staining-based flow cytometric method (reference value: 36%). The class given is functional. (In flow cytometry, cells or beads pass a laser one at a time.)
Assay [17] relates to MIA PaCa-2. Kind of assay: Induction of apoptosis in human MIAPaCa2 cells at 2 uM after 24 hrs by propidium iodide staining-based flow cytometric method relative to control. In kind it is functional.
Assay [18] relates to MIA PaCa-2. Kind of assay: Cell cycle arrest in human MIAPaCa2 cells assessed as accumulation at S phase at 2 uM after 24 hrs by propidium iodide staining-based flow cytometric method (reference value: 33%). In kind it is functional.
The subject of assay [19] is MIA PaCa-2. Kind of assay: Cell cycle arrest in human MIAPaCa2 cells assessed as accumulation at G2 phase at 2 uM after 24 hrs by propidium iodide staining-based flow cytometric method (reference value: 30%). In kind it is functional.

Each structure is given as a SMILES string.

A word on the inhibition: it is the share of the control response that was lost under treatment. As usually defined, the GI50 is the concentration that inhibits growth by half. As a reminder, the IC50 is the concentration that inhibits the measured activity by half.

CDK9/cyclin T1, sequence (O60563 whole entry): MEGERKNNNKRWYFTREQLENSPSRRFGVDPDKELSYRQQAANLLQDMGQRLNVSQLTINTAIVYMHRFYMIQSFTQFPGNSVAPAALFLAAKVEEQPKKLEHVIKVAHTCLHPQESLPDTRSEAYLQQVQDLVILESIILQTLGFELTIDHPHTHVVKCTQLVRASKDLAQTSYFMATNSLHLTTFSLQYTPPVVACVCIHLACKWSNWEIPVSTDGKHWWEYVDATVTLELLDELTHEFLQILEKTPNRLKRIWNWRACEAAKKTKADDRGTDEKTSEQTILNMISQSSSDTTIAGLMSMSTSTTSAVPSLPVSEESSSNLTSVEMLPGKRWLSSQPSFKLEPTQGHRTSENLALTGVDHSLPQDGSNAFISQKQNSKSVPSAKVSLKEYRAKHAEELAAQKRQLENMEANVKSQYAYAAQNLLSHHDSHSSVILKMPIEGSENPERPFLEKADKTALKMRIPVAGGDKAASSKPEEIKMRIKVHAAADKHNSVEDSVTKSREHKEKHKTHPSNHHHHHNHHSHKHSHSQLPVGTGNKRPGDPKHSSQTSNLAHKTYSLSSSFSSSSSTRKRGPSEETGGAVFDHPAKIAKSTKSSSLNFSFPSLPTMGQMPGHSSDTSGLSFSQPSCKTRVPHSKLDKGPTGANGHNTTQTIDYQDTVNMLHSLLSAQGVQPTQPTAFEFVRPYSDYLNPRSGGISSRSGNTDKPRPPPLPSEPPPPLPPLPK
CDK9/cyclin T1, sequence (P50750 whole entry): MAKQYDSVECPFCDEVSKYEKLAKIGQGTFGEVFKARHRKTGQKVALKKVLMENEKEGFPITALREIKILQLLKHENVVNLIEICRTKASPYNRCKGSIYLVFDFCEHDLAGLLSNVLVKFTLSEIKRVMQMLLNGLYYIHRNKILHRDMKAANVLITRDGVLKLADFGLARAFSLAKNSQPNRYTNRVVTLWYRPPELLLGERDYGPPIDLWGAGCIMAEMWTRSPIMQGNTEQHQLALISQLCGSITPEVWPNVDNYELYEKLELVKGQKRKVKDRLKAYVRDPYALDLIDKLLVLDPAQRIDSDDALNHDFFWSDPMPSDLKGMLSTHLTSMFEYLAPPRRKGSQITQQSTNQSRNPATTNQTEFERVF

On to `CN1CC[C@H](c2c(O)cc(O)c3c(=O)cc(/C=C/c4c(F)c(F)c(F)c(F)c4F)oc23)[C@H](O)C1`, for which the inhibition in [1] was determined as 42%; in assay [14] it was 92%. The inhibition of growth at 10 µM is 64% in assay [2]; 89% in assay [6]; 59% in assay [7]; 80% in assay [10]; 82% in assay [13]. Further, the 50% growth inhibitory concentration (GI50) was found to be 8 µM in assay [3]; 8 µM in [4]; 1 µM in [8]; 3 µM in assay [11]; 2 µM in assay [12]. Besides, in assay [5], the Ratio IC50 amounted to 52. Further, the IC50 in [9] was found to be 0.0115 µM; in assay [15], 0.608 µM.

In the case of `CN1CC[C@H](c2c(O)cc(O)c3c(=O)cc(/C=C/c4ccc(Cl)cc4)oc23)[C@H](O)C1`, the inhibition in assay [1] was 2%; in assay [14] it was 71%. The inhibition of growth at 10 µM was determined as 10% in assay [2]; 88% in [6]; 70% in [7]; 58% in [10]; 12% in assay [13]. The GI50 came to 5.6 µM in [3]; 49 µM in assay [4]; 2 µM in [8]; 8 µM in assay [11]; 31 µM in [12]. Further, in assay [5], the Ratio IC50 was determined as 10. The IC50 in assay [9] is 0.31 µM; in [15] it was 3.3 µM.

In the case of `CN1CC[C@H](c2c(O)cc(O)c3c(=O)cc(/C=C/c4ccccc4Cl)oc23)[C@H](O)C1`, the inhibition turned out to be 10% in assay [1] and 75% in assay [14]. In addition, the inhibition of growth at 10 µM in assay [2] was found to be 63%; in [6], 59%; in [7], 65%; in [10] it was 61%; in assay [13], 22%. For the same molecule, the GI50 in assay [3] came out at 9 µM; in assay [4], 9 µM; in assay [8], 8 µM; in assay [11] it was 9 µM; in assay [12], 17 µM. The Ratio IC50 in [5] was 10. The IC50 in [9] turned out to be 0.16 µM; in [15], 1.41 µM.

With `CN1CC[C@H](c2c(O)cc(O)c3c(=O)cc(/C=C/c4ccccc4F)oc23)[C@H](O)C1`, the inhibition in [1] stood at 9%; in assay [14] it was 60%. The inhibition of growth at 10 µM in [2] stood at 62%; in assay [6] it was 60%; in assay [7] it was 68%; in [10], 62%; in [13], 25%. The concentration for 50% growth inhibition (GI50) in assay [3] came out at 7 µM; in [4], 8 µM; in assay [8], 3 µM; in assay [11] it was 8 µM; in assay [12], 20 µM. Moreover, the IC50 in [9] stood at 0.26 µM; in assay [15] it was 1.52 µM.

On to `CN1CC[C@H](c2c(O)cc(O)c3c(=O)cc(/C=C/c4cccc(F)c4)oc23)[C@H](O)C1`, for which the inhibition in assay [1] worked out at 53%; in assay [14], 88%. Besides, the inhibition of growth at 10 µM in [2] is 83%; in assay [6], 67%; in [7] it was 61%; in assay [10] it was 60%; in assay [13], 67%. Also, the GI50 is 8 µM in assay [3]; 3 µM in assay [4]; 2 µM in assay [8]; 8 µM in assay [11]; 7 µM in assay [12]. Moreover, the results for the IC50 in assay [9] and in assay [15] were 0.029 µM and 0.466 µM, respectively.

For the molecule `CC[C@@]1(O)C(=O)OCc2c1cc1n(c2=O)Cc2cc3ccccc3nc2-1` [CAMPTOTHECIN], the Activity was found to be 42% in assay [16], 3.3% in assay [17], 26% in [18] and 31% in assay [19].

For `CN1CC[C@H](c2c(O)cc(O)c3c(=O)cc(/C=C/c4c5ccccc5cc5ccccc45)oc23)[C@H](O)C1`, the inhibition worked out at 43% in assay [1] and 80% in assay [14]. Moreover, the inhibition of growth at 10 µM in assay [2] was 78%; in [6], 77%; in assay [7], 44%; in assay [10] it was 78%; in [13], 75%. Moreover, the GI50 in assay [3] is 4 µM; in [4], 5 µM; in [8], 4 µM; in [11], 4 µM; in [12], greater than 100 µM. In addition, the IC50 in [9] came to 0.35 µM; in assay [15], 1.8 µM.

In the case of `CN1CC[C@H](c2c(O)cc(O)c3c(=O)cc(/C=C/c4cccc(Cl)c4)oc23)[C@H](O)C1`, the inhibition in [1] amounted to 5%; in [14], 53%. Also, the inhibition of growth at 10 µM in assay [2] came out at 82%; in assay [6], 52%; in [7], 55%; in assay [10] it was 35%; in assay [13], 53%. In addition, the GI50 in assay [3] came out at 9 µM; in [4], 2 µM; in [8], 10 µM; in assay [11], 20 µM; in [12] it was 10 µM. Moreover, the Ratio IC50 in [5] is 10. Moreover, the figures for the half-maximal inhibitory concentration (IC50) in [9] and in [15] were 0.28 µM and 3 µM, respectively.

On to `CN1CC[C@H](c2c(O)cc(O)c3c(=O)cc(/C=C/c4ccccc4)oc23)[C@H](O)C1`, for which the results for the inhibition in assay [1] and in assay [14] were 5.2% and 66%, respectively. The inhibition of growth at 10 µM in assay [2] is 8%; in assay [6], 87%; in [7] it was 72%; in assay [10], 91%; in assay [13], 10%. Also, the GI50 in assay [3] came out at 3.7 µM; in [4], 31 µM; in [8], 2 µM; in assay [11] it was 1 µM; in assay [12] it was 58 µM. Besides, the values for the half-inhibitory concentration (IC50) in assay [9] and in assay [15] were 0.066 µM and 0.925 µM, respectively.
